Experimental data as given in ChEMBL document CHEMBL4813913, “In vitro identification of imidazo[1,2-a]pyrazine-based antileishmanial agents and evaluation of L. major casein kinase 1 inhibition” (Eur J Med Chem, 2021).

How the values were obtained:
Leishmania amazonensis = assay: Antileishmanial activity against amastigote stage Leishmania amazonensis (MHOM/BR/73/M2269) infected in mouse RAW264.7 cells assessed as reduction in parasitic proliferation measured by SYBR Green 1 dye based fluorescence assay; format: functional, organism-based; settings: MHOM/BR/73/M2269, RAW264.7
How it was run: (§1)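 RAW 264.7 macrophages seeded at 100,000 cells/well in DMEM with 10% heat-inactivated FBS, 24 h at 37 °C, 5% CO₂. Infected with plateau-phase promastigotes (parasite:macrophage 16:1) for 24 h. Compounds serially diluted, final 391 nM–100 μM. Amastigote viability read by SYBR Green I after lysis and 3 freeze-thaw cycles. IC50 by nonlinear regression against excipient-treated controls. Miltefosine reference.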

Leishmania braziliensis = assay: Antileishmanial activity against amastigote stage of Leishmania braziliensis (MHOM/BR/75/M2903b) infected in mouse RAW264.7 cells assessed as reduction in parasitic proliferation measured by SYBR Green 1 dye based fluorescence assay; format: functional, organism-based; how it was run: as §1
[1] = Selectivity index, ratio of CC50 for mouse RAW264.7 cells to IC50 for amastigote stage of Leishmania amazonensis (MHOM/BR/73/M2269) infected in mouse RAW264.7 cells; format: toxicity, cell-based; settings: read-out: Ratio CC50/IC50
How it was run: (§2)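 Selectivity index is CC50 on RAW 264.7 or MRC-5 cells divided by IC50 on intracellular amastigotes.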

[2] = Selectivity index, ratio of CC50 for human MRC5 cells to IC50 for amastigote stage of Leishmania braziliensis (MHOM/BR/75/M2903b) infected in mouse RAW264.7 cells; format: toxicity, cell-based; settings: read-out: Ratio CC50/IC50; how it was run: as §2
Leishmania infantum = assay: Antileishmanial activity against amastigote stage of Leishmania infantum (MHOM/FR/2008/LEM5700) infected in mouse RAW264.7 cells assessed as reduction in parasitic proliferation measured by SYBR Green 1 dye based fluorescence assay; format: functional, organism-based; settings: MHOM/FR/2008/LEM5700, RAW264.7; how it was run: as §1
Leishmania donovani = assay: Antileishmanial activity against amastigote stage of Leishmania donovani (MHOM/ET/67/HU3) infected in mouse RAW264.7 cells assessed as reduction in parasitic proliferation measured by SYBR Green 1 dye based fluorescence assay; format: functional, organism-based; settings: MHOM/ET/67/HU3, RAW264.7; how it was run: as §1
[3] = Selectivity index, ratio of CC50 for human MRC5 cells to IC50 for amastigote stage of Leishmania infantum (MHOM/FR/2008/LEM5700) infected in mouse RAW264.7 cells; format: toxicity, cell-based; settings: read-out: Ratio CC50/IC50; how it was run: as §2
[4] = Selectivity index, ratio of CC50 for human MRC5 cells to IC50 for amastigote stage of Leishmania donovani (MHOM/ET/67/HU3) infected in mouse RAW264.7 cells; format: toxicity, cell-based; settings: read-out: Ratio CC50/IC50; how it was run: as §2
[5] = Toxicity against Galleria mellonella larva assessed as cuticular darkening at 50 mg/kg measured for 7 days; format: organism-based; settings: in vivo, 168 h, time 7 day
How it was run: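 G. mellonella larvae (6th stage, 260–320 mg), groups of ten. Injected in the 4th left pro-leg with 10 μL at 10–50 mg/kg; controls got PBS/DMSO (DMSO <40%). Kept in the dark at 37 °C. Survival and cuticular darkening scored daily for 7 days; death taken as no movement on stimulus. Kaplan-Meier with log-rank test; two independent experiments.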

CDK2/Cyclin A2 = CDK2/Cyclin A2 (Homo sapiens, UniProt P24941); assay: Inhibition of human CDK2/ cyclinA using histone H1 as substrate in presence of ATP measured after 30 mins by ADP-Glo assay; format: protein-complex assay
[6] = target: Cyclin-dependent kinase 5/CDK5 activator 1 (Homo sapiens, UniProt Q00535); assay: Inhibition of human recombinant CDK5/ p25 expressed in bacterial expression system using histone H1 as substrate in presence of ATP measured after 30 mins by ADP-Glo assay
Chain of Cyclin-dependent kinase 5/CDK5 activator 1 (Q00535 whole entry): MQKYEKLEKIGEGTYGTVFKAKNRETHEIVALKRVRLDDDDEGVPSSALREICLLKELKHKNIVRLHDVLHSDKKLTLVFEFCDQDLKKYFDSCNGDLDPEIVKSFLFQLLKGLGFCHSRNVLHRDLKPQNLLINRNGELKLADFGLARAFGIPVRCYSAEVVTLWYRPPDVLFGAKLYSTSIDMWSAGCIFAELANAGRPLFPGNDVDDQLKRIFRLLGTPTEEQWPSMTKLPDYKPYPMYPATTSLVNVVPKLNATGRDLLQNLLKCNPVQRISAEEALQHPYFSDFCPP
Chain of Cyclin-dependent kinase 5/CDK5 activator 1 (Q15078 whole entry, further chain): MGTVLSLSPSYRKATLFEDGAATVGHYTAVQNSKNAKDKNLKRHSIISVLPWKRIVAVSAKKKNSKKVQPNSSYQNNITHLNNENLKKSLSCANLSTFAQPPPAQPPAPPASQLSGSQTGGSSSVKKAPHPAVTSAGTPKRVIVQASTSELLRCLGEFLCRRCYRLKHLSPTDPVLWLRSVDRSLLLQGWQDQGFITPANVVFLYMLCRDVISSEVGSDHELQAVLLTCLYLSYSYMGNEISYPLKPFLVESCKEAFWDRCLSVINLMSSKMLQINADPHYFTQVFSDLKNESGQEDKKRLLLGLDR

CDK9/cyclin T1 = CDK9/cyclin T1 (Homo sapiens, UniProt P50750); assay: Inhibition of human recombinant CDK9/CyclinT expressed in baculovirus infected Sf9 cells using YSPTSPSYSPTSPSYSPTSPSKKK as substrate in presence of ATP measured after 30 mins by ADP-Glo assay
Chain of CDK9/cyclin T1 (O60563 whole entry): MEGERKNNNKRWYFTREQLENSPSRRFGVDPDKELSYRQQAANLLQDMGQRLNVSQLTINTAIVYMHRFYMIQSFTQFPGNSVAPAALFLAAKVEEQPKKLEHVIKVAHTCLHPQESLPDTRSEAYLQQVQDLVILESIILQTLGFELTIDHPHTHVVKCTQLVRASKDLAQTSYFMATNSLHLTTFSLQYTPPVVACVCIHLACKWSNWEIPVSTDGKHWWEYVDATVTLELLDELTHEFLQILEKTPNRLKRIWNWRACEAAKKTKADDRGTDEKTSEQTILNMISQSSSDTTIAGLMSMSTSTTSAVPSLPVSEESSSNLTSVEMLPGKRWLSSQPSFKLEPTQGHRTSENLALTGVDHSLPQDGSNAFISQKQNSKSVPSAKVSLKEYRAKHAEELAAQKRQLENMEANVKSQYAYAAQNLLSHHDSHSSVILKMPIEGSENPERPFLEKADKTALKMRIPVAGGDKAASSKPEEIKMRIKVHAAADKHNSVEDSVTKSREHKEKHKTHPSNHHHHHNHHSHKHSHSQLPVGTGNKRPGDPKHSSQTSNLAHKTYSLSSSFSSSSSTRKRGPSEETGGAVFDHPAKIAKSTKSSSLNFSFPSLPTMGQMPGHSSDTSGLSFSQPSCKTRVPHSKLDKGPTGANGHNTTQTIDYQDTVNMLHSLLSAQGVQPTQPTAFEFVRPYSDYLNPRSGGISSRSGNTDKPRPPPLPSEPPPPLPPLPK
Chain of CDK9/cyclin T1 (P50750 whole entry): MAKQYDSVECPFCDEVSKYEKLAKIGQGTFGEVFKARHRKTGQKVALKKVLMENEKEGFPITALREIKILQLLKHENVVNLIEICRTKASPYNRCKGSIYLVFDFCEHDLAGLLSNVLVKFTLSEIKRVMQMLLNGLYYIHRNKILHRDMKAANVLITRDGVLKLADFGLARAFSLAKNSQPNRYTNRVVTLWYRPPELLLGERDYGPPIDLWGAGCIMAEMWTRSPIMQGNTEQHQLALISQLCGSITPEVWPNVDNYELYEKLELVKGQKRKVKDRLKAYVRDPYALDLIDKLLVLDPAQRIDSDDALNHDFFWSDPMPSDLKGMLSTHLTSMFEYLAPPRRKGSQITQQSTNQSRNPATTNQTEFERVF

[7] = target: Dual specificity protein kinase CLK1 (Mus musculus, UniProt P22518); assay: Inhibition of recombinant mouse CLK1 expressed in bacteria using GRSRSRSRSRSR as substrate in presence of ATP measured after 30 mins by ADP-Glo assay
Chain of Dual specificity protein kinase CLK1 (P22518 whole entry): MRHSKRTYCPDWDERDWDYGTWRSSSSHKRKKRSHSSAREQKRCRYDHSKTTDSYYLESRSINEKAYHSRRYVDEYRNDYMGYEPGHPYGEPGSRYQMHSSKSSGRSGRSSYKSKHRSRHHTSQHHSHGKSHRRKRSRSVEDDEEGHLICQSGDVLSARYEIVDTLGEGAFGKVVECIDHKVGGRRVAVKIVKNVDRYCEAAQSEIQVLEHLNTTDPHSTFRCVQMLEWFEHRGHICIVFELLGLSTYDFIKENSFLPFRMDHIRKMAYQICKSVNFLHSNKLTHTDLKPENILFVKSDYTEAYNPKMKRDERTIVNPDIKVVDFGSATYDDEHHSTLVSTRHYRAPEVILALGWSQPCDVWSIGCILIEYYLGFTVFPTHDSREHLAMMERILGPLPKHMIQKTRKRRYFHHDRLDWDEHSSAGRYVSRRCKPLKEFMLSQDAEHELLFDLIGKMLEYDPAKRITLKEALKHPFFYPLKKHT

[8] = target: Serine/threonine-protein kinase pim-1 (Homo sapiens, UniProt P11309); assay: Inhibition of recombinant human PIM1 expressed in bacteria using histone H1 as substrate in presence of ATP measured after 30 mins by ADP-Glo assay; settings: 0.5 h
Chain of Serine/threonine-protein kinase pim-1 (P11309 whole entry): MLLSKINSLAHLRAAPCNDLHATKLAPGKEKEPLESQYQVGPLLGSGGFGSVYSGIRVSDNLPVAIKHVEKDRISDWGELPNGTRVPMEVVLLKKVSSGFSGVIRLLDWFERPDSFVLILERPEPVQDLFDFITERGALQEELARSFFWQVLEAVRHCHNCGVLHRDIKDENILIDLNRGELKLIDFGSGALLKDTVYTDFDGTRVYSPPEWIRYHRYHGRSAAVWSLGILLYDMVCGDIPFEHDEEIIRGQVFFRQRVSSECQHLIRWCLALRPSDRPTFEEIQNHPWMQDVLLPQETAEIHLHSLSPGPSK

Aurora kinase B = Aurora kinase B (Homo sapiens, UniProt Q96GD4); assay: Inhibition of recombinant human AURKB expressed in baculovirus infected Sf9 cells using MBP as substrate in presence of ATP measured after 30 mins by ADP-Glo assay; settings: sf9, 0.5 h
Chain of Aurora kinase B (Q96GD4 whole entry): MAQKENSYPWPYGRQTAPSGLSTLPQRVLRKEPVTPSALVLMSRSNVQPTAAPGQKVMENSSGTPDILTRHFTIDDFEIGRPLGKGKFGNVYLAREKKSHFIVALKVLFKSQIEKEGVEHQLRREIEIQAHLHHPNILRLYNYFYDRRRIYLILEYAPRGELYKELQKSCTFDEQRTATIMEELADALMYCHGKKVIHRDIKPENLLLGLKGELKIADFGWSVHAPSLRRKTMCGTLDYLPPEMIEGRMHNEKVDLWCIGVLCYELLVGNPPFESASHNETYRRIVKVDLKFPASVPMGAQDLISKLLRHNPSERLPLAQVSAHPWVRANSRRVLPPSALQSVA

[9] = target: Dual specificity tyrosine-phosphorylation-regulated kinase 1A (Rattus norvegicus, UniProt Q63470); assay: Inhibition of recombinant rat DYRK1A (1 to 499 ) expressed in bacterial expression system using KKISGRLSPIMTEQ as substrate in presence of ATP measured after 30 mins by ADP-Glo assay; settings: 0.5 h
Leishmania major = assay: Antileishmanial activity against amastigote stage of Leishmania major (MHOM/IL/81/BNI) infected in BALB/c mouse peritoneal macrophages assessed as reduction in parasitic proliferation measured after 4 days by MayGrunwald-Giemsa stain based microscopic method; format: functional, organism-based; settings: Peritoneal macrophage, 96 h
How it was run: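 BALB/c peritoneal macrophages on glass slides, 1.5×10⁵ cells/mL in RPMI 1640 with 15% FBS, 24 h attachment. Infected with stationary-phase promastigotes (1.5×10⁶/mL) for 24 h at 37 °C, 5% CO₂. Washed, then exposed 4 days to 100, 10, 1, 0.1 μM (DMSO ≤1% final). Methanol-fixed, May-Grunwald-Giemsa stained, amastigotes counted in 100 macrophages per duplicate well. IC50 from amastigotes/macrophage. Run twice.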

[10] = Cytotoxicity against mouse RAW264.7 cells assessed as reduction in cell growth measured after 48 hrs by SYBR Green 1 dye based fluorescence assay
How it was run: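 RAW 264.7 cells seeded at 100,000 cells/well in DMEM with 10% FBS, 24 h at 37 °C, 5% CO₂. Two-fold serial dilutions, final 49 nM–100 μM, for 48 h. Growth read by SYBR Green I. CC50 by nonlinear regression. Miltefosine reference; untreated cells as growth control.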

[11] = Cytotoxicity against human MRC5 cells assessed as reduction in cell viability measured after 96 hrs by resazurin assay; format: cell-based
How it was run: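 Human MRC-5 fibroblasts grown in RPMI 1640 with 10% FBS. Exposed to 100, 10 and 1 μM in triplicate for 96 h. Then 10 μL of 700 μM resazurin added for 4 h and fluorescence read. Value is the mean of triplicates.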

[12] = Selectivity index, ratio of CC50 for mouse RAW264.7 cells to IC50 for amastigote stage of Leishmania major (MHOM/IL/81/BNI) infected in BALB/c mouse peritoneal macrophages; format: toxicity; settings: read-out: Ratio CC50/IC50; how it was run: as §2
[13] = Selectivity index, ratio of CC50 for human MRC5 cells to IC50 for amastigote stage of Leishmania major (MHOM/IL/81/BNI) infected in BALB/c mouse peritoneal macrophages; format: toxicity; settings: read-out: Ratio CC50/IC50; how it was run: as §2
[14] = Selectivity index, ratio of CC50 for human MRC5 cells to IC50 for amastigote stage of Leishmania amazonensis (MHOM/BR/73/M2269) infected in mouse RAW264.7 cells; format: toxicity, cell-based; settings: read-out: Ratio CC50/IC50; how it was run: as §2
[15] = Selectivity index, ratio of CC50 for mouse RAW264.7 cells to IC50 for amastigote stage of Leishmania braziliensis (MHOM/BR/75/M2903b) infected in mouse RAW264.7 cells; format: toxicity, cell-based; settings: read-out: Ratio CC50/IC50; how it was run: as §2
[16] = Selectivity index, ratio of CC50 for mouse RAW264.7 cells to IC50 for amastigote stage of Leishmania infantum (MHOM/FR/2008/LEM5700) infected in mouse RAW264.7 cells; format: toxicity, cell-based; settings: read-out: Ratio CC50/IC50; how it was run: as §2
[17] = Selectivity index, ratio of CC50 for mouse RAW264.7 cells to IC50 for amastigote stage of Leishmania donovani (MHOM/ET/67/HU3) infected in mouse RAW264.7 cells; format: toxicity, cell-based; settings: read-out: Ratio CC50/IC50; how it was run: as §2

| SMILES | IC50 (Leishmania amazonensis) [µM] | IC50 (Leishmania braziliensis) [µM] | selectivity ratio [1] | selectivity ratio [2] | IC50 (Leishmania infantum) [µM] | IC50 (Leishmania donovani) [µM] | selectivity ratio [3] | selectivity ratio [4] | Activity [5] | IC50 (CDK2/Cyclin A2) [µM] | IC50 [6] [µM] | IC50 (CDK9/cyclin T1) [µM] | IC50 [7] [µM] | inhibition (INH) [8] | inhibition (INH) (Aurora kinase B) | inhibition (INH) [9] | further results |
| --- | --- | --- | --- | --- | --- | --- | --- | --- | --- | --- | --- | --- | --- | --- | --- | --- | --- |
| CN(C)c1nccn2c(-c3ccncc3)c(-c3ccc(F)cc3)nc12 | 28.4 | 57.9 | 1.5 | 1.7 | 12.8 | 2.74 | 7.8 | 36.5 | Non-Toxic | > 10 | > 10 | > 10 | > 10 | Not Active | Not Active | Not Active | – |
| CN(C)c1nccn2c(-c3cncnc3)c(-c3ccc(F)cc3)nc12 | > 50 | 22.8 | – | 4.4 | > 50 | > 50 | – | – | Non-Toxic | > 10 | > 10 | > 10 | > 10 | Not Active | Not Active | Not Active | – |
| CN(C)c1nccn2c(-c3cnn(C)c3)c(-c3ccc(F)cc3)nc12 | > 25 | > 25 | 0.6 | 4 | 2.6 | 1.27 | 38.5 | 78.7 | Non-Toxic | > 10 | > 10 | > 10 | > 10 | Not Active | Not Active | Not Active | – |
| CN(C)c1nccn2c(-c3ccc4[nH]ncc4c3)c(-c3ccc(F)cc3)nc12 | > 12.5 | > 12.5 | 0.6 | 2 | 12.9 | > 12.5 | 2 | 2 | Non-Toxic | > 10 | > 10 | > 10 | > 10 | Not Active | Not Active | Not Active | – |
| CCCCCCCCCCCCCCCCOP(=O)([O-])OCC[N+](C)(C)C [MILTEFOSINE] | 4.22 | 8.33 | 10.2 | 4.4 | 2.96 | 1.83 | 12.4 | 20.1 | – | – | – | – | – | – | – | – | IC50 (Leishmania major): 1.44 µM; CC50 at 48 h [10]: 43 µM; CC50 at 96 h [11]: 36.8 µM; selectivity ratio [12]: 29.9; selectivity ratio [13]: 25.5; selectivity ratio [14]: 8.7; selectivity ratio [15]: 5.2; selectivity ratio [16]: 14.5; selectivity ratio [17]: 23.5 |
